Calls of active or inactive are those of the source. No cut-off for these calls is given here.
Tests used:
[1] = molecular target: T1, Integrin alpha-V/beta-5 (Homo sapiens, UniProt P06756+P18084); assay: Agonist activity at alphaVbeta5 in human MCF7 cells assessed as increase in cell adhesion to fibrinogen pre-incubated for 30 mins before fibrinogen and further incubated for 1 hr by nitrophenyl-N-acetyl-beta-D-glucosaminide substrate based chromogenic assay
Summary of the method: (§1)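 Compound or methanol vehicle pre-incubated with cells for 30 min at room temperature. Cells then plated on wells coated overnight at 4 °C with fibronectin 10 µg/mL (SK-MEL-24, K562, HT-29) or fibrinogen 10 µg/mL (MCF7, HEL). Seeding was 50,000 cells/well, or 100000 for HEL. Adhesion ran 1 h at room temperature. Wells washed with 1% BSA/PBS. Adherent cells read by hexosaminidase substrate, absorbance 405 nm. Quadruplicate, at least three repeats.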

[2] = molecular target: T2, Integrin alpha-V/beta-3 (Homo sapiens, UniProt P05106+P06756); assay: Inhibition of fibronectin binding to human recombinant alphaVbeta3 expressed in HEK293 cells incubated for 1 hr by […] competitive solid-phase binding assay; format: cell-based
[3] = tested on: SK-MEL-24; assay: Toxicity in human SK-MEL-24 cells assessed as induction of cell necrosis and/or apoptosis incubated for 3 hrs by annexin V-PE and 7-AAD staining based by flow cytometry; details: sk-mel-24, 3 h
Summary of the method: (§2)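 After 3 h incubation, cells resuspended in complete medium and stained with annexin V-PE/7-AAD reagent for 20 min at room temperature in the dark. Flow cytometry sorted cells into viable, early apoptotic and late apoptotic/necrotic populations.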

[4] = molecular target: T3, Integrin alpha-5/beta-1 (Homo sapiens, UniProt P05556+P08648); assay: Agonist activity at alpha5beta1 in human K562 cells assessed as assessed as increase in ERK1/2 phosphorylation at 1 to 100 nM by Western blot analysis; format: cell-based; details: filed as agonist, dose 1-100 nM
[5] = tested on: HT-29; assay: Toxicity in human HT-29 cells assessed as induction of cell necrosis and/or apoptosis incubated for 3 hrs by annexin V-PE and 7-AAD staining based by flow cytometry; details: ht-29, 3 h; summary of the method: as §2
[6] = molecular target: T3, Integrin alpha-5/beta-1; assay: Agonist activity at alpha5beta1 in human K562 cells assessed as increase in cell adhesion to fibronectin at 10 ug/ml pre-incubated for 30 mins and further incubated for 1 hr in presence of integrin antagonist c(-RGDfV) by nitrophenyl-N-acetyl-beta-D-glucosaminide substrate based chromogenic assay; details: dose 10.0 µg/ml, time 90.0 min
Summary of the method: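 Agonist-coated wells (10 µg/mL in methanol). Cells pre-treated 10 min before plating with neutralizing anti-α5, anti-αv or anti-α4 antibody (10 µg/mL), or pre-incubated with c(-RGDfV) (1 µM). K562 plated at 50,000/well and Jurkat E6.1 at 500,000/well. Adhesion quantified as in the standard assay.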

[7] = molecular target: T4, Integrin alpha-IIb/beta-3 (Homo sapiens, UniProt P05106+P08514); assay: Agonist activity at alpha2bbeta3 in human HEL cells assessed as increase in cell adhesion to fibrinogen pre-incubated for 30 mins before fibrinogen and further incubated for 1 hr by nitrophenyl-N-acetyl-beta-D-glucosaminide substrate based chromogenic assay
Summary of the method: (§3)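 Compound or methanol vehicle pre-incubated with cells for 30 min at room temperature. Cells then plated on wells coated overnight at 4 °C with fibronectin 10 µg/mL (SK-MEL-24, K562, HT-29) or fibrinogen 10 µg/mL (MCF7, HEL). Seeding was 50,000 cells/well, or 100000 for HEL. Adhesion ran 1 h at room temperature. Wells washed with 1% BSA/PBS. Quadruplicate, at least three repeats.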

[8] = molecular target: T2, Integrin alpha-V/beta-3; assay: Agonist activity at alphaVbeta3 in human SK-MEL-24 cells assessed as increase in cell adhesion to fibronectin pre-incubated for 30 mins before fibronectin and further incubated for 1 hr by nitrophenyl-N-acetyl-beta-D-glucosaminide substrate based chromogenic assay; summary of the method: as §1
[9] = molecular target: T3, Integrin alpha-5/beta-1; assay: Agonist activity at alpha5beta1 in human K562 cells assessed as increase in cell adhesion to fibronectin at 10 ug/ml […] and further incubated for 1 hr in presence of neutralizing antibody against the alpha5 integrin subunit by nitrophenyl-N-acetyl-beta-D-glucosaminide substrate based chromogenic assay; details: dose 10.0 µg/ml, time 90.0 min
[10] = molecular target: T3, Integrin alpha-5/beta-1; assay: Agonist activity at alpha5beta1 in human K562 cells assessed as increase in cell adhesion to fibronectin pre-incubated for 30 mins before fibronectin and further incubated for 1 hr by nitrophenyl-N-acetyl-beta-D-glucosaminide substrate based chromogenic assay; summary of the method: as §1
[11] = molecular target: T5, Integrin alpha-L/beta-2 (LFA-1) (Homo sapiens, UniProt P05107+P20701); assay: Agonist activity at alphaLbeta2 in human Jurkat E6.1 cells assessed as increase in cell adhesion to ICAM1 pre-incubated for 30 mins before ICAM1 and further incubated for 30 mins by […]; format: cell-based
Summary of the method: (§4)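 Jurkat E6.1 cells labelled with CellTracker green CMFDA (12.5 µM, 30 min, 37 °C), washed, then pre-incubated 30 min at 37 °C with compound or methanol. Plated at 500,000/well on VCAM-1 (α4β1) or ICAM-1 (αLβ2) coated wells (5 µg/mL) for 30 min at 37 °C. Cells lysed in 0.5% Triton X-100; fluorescence read Ex485/Em535. Quadruplicate, at least three repeats.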

[12] = molecular target: T6, Integrin alpha-4/beta-1 (Homo sapiens, UniProt P05556+P13612); assay: Antagonist activity at alpha4beta1 in human Jurkat E6.1 cells assessed as reduction in VCAM-1 induced ERK1/2 phosphorylation at 1 to 100 nM by Western blot analysis; format: cell-based; details: filed as antagonist, dose 1-100 nM
[13] = molecular target: T4, Integrin alpha-IIb/beta-3; assay: Antagonist activity at alpha2bbeta3 in human HEL cells assessed as reduction in cell adhesion to fibrinogen pre-incubated for 30 mins before fibrinogen and further incubated for 1 hr by nitrophenyl-N-acetyl-beta-D-glucosaminide substrate based chromogenic assay; summary of the method: as §3
[14] = molecular target: T6, Integrin alpha-4/beta-1; assay: Inhibition of fibronectin binding to […] isolated from human Jurkat E6.1 cells incubated for 1 hr by scintillation-proximity assay based competitive solid-phase binding assay; format: tissue-based
[15] = molecular target: T3, Integrin alpha-5/beta-1; assay: Inhibition of fibronectin binding to alpha5beta1 isolated from human K562 cells incubated for 1 hr by […] competitive solid-phase binding assay; format: tissue-based
Summary of the method: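 Plates coated overnight at 4 °C in carbonate buffer pH 9.6 with fibronectin 0.5 µg/mL (αvβ3, αvβ6, α5β1), fibrinogen 10 µg/mL (αIIbβ3, αvβ5) or ICAM-1 (αLβ2). Blocked 1 h in buffer containing Ca/Mg/Mn 1 mM each and 1% BSA. Purified integrin (3–10 µg/mL) incubated with compound (10⁻⁴–10⁻¹⁰ M) 1 h at room temperature. Bound integrin detected with primary antibody then AlexaFluor488 secondary, Ex485/Em535. Duplicate, at least three repeats.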

[16] = tested on: HEL; assay: Toxicity in human HEL cells assessed as induction of cell necrosis and/or apoptosis incubated for 3 hrs by annexin V-PE and 7-AAD staining based by flow cytometry; summary of the method: as §2
[17] = molecular target: T3, Integrin alpha-5/beta-1; assay: Agonist activity at alpha5beta1 in human K562 cells assessed as increase in cell adhesion to fibronectin pre-incubated for 30 mins and further incubated for 1 hr by nitrophenyl-N-acetyl-beta-D-glucosaminide substrate based chromogenic assay; details: filed as agonist, time 90.0 min; summary of the method: as §1
[18] = tested on: MCF7; assay: Toxicity in human MCF7 cells assessed as induction of cell necrosis and/or apoptosis incubated for 3 hrs by annexin V-PE and 7-AAD staining based by flow cytometry; details: mcf7, 3 h; summary of the method: as §2
[19] = molecular target: T1, Integrin alpha-V/beta-5; assay: Inhibition of fibrinogen binding to alphaVbeta5 isolated form human mCf7 cells incubated for 1 hr by […] competitive solid-phase binding assay
[20] = molecular target: T5, Integrin alpha-L/beta-2 (LFA-1); assay: Antagonist activity at alphaLbeta2 in human Jurkat E6.1 cells assessed as reduction in cell adhesion to ICAM1 pre-incubated for 30 mins before ICAM1 and further incubated for 30 mins by […]; format: cell-based; summary of the method: as §4
[21] = molecular target: T4, Integrin alpha-IIb/beta-3; assay: Agonist activity at alpha2bbeta3 in human K562 cells assessed as increase in cell adhesion to fibrinogen pre-incubated for 30 mins and further incubated for 1 hr in presence of alpha2bbeta3 antagonist Tirofiban by nitrophenyl-N-acetyl-beta-D-glucosaminide substrate based chromogenic assay; details: filed as agonist, time 90.0 min
[22] = molecular target: T6, Integrin alpha-4/beta-1; assay: Antagonist activity at alpha4beta1 in human Jurkat E6.1 cells assessed as reduction in cell adhesion to VCAM1 pre-incubated for 30 mins before VCAM1 and further incubated for 30 mins by […]; format: cell-based
[23] = molecular target: T7, Integrin alpha-V/beta-6 (Homo sapiens, UniProt P06756+P18564); assay: Inhibition of fibronectin binding to alphaVbeta6 isolated form human HT-29 cells incubated for 1 hr by […] competitive solid-phase binding assay; format: tissue-based
[24] = tested on: K562; assay: Toxicity in human K562 cells assessed as induction of cell necrosis and/or apoptosis incubated for 3 hrs by annexin V-PE and 7-AAD staining based by flow cytometry; details: k562, 3 h; summary of the method: as §2
[25] = molecular target: T7, Integrin alpha-V/beta-6; assay: Antagonist activity at alphaVbeta6 in human HT-29 cells assessed as reduction in cell adhesion to fibronectin pre-incubated for 30 mins before fibronectin and further incubated for 1 hr by nitrophenyl-N-acetyl-beta-D-glucosaminide substrate based chromogenic assay; summary of the method: as §3
[26] = molecular target: T6, Integrin alpha-4/beta-1; assay: Agonist activity at alpha4beta1 in human Jurkat E6.1 cells assessed as increase in cell adhesion to VCAM1 pre-incubated for 30 mins before VCAM1 and further incubated for 30 mins by […]; format: cell-based; summary of the method: as §4
[27] = molecular target: T7, Integrin alpha-V/beta-6; assay: Agonist activity at alphaVbeta6 in human HT-29 cells assessed as increase in cell adhesion to fibronectin pre-incubated for 30 mins before fibronectin and further incubated for 1 hr by nitrophenyl-N-acetyl-beta-D-glucosaminide substrate based chromogenic assay; summary of the method: as §1
[28] = molecular target: T4, Integrin alpha-IIb/beta-3; assay: Inhibition of fibrinogen binding to alpha2bbeta3 isolated from human HEL cells incubated for 1 hr by […] competitive solid-phase binding assay
[29] = molecular target: T2, Integrin alpha-V/beta-3; assay: Agonist activity at alphaVbeta3 in human SK-MEL-24 cells assessed as increase in cell adhesion to fibronectin at 10 ug/ml pre-incubated for 30 mins and further incubated for 1 hr in presence of in presence of integrin antagonist c(-RGDfV) by nitrophenyl-N-acetyl-beta-D-glucosaminide substrate based chromogenic assay; details: dose 10.0 µg/ml, time 90.0 min
[30] = molecular target: T2, Integrin alpha-V/beta-3; assay: Agonist activity at alphaVbeta3 in human SK-MEL-24 cells assessed as increase in cell adhesion to fibronectin at 2 to 10 ug/ml pre-incubated for 30 mins and further incubated for 1 hr by nitrophenyl-N-acetyl-beta-D-glucosaminide substrate based chromogenic assay; details: filed as agonist, dose 2-10 µg/ml, time 90.0 min
[31] = molecular target: T2, Integrin alpha-V/beta-3; assay: Agonist activity at alphaVbeta3 in human SK-MEL-24 cells assessed as increase in cell adhesion to fibronectin at 10 ug/ml pre-incubated for 30 mins and further incubated for 1 hr in presence of neutralizing antibody against the alphaV integrin subunit by nitrophenyl-N-acetyl-beta-D-glucosaminide substrate based chromogenic assay; details: dose 10.0 µg/ml, time 90.0 min

SMILES | EC50 [1] | IC50 [2] | Activity [3] | Activity [5] | EC50 [7] | IC50 [13] | IC50 [14] | IC50 [15] | Activity [16] | Activity [18] | IC50 [19] | IC50 [20] | IC50 [22] | IC50 [23] | Activity [24] | further results
Cc1ccccc1NC(=O)N1C(=O)CC1CC(=O)NCCC(=O)O (stereo unspecified) | 670 nM | 116 nM | Non-Toxic | Non-Toxic | > 5000 nM | > 5000 nM | 12.4 nM | 36 nM | Non-Toxic | Non-Toxic | 634 nM | > 5000 nM | 17.4 nM | 23.4 nM | Non-Toxic | Activity [4]: Dose-dependent effect; Activity [6]: inactive; EC50 [8]: 187 nM; Activity [9]: inactive; EC50 [10]: 49 nM; EC50 [11]: > 5000 nM; Activity [12]: Dose-dependent effect; Activity [17]: Dose-dependent effect; Activity [21]: Active; IC50 [25]: 44.4 nM
NCc1ccc(NC(=O)N2C(=O)CC2CC(=O)O)cc1.O=C(O)C(F)(F)F (stereo unspecified) | 5.09 nM | 5.6 nM | Non-Toxic | Non-Toxic | > 5000 nM | > 5000 nM | > 1000 nM | 5.5 nM | Non-Toxic | Non-Toxic | 3.8 nM | 2410 nM | > 5000 nM | 80.5 nM | Non-Toxic | EC50 [26]: > 5000 nM; EC50 [27]: 167 nM; IC50 [28]: > 1000 nM; Activity [29]: inactive; Activity [30]: Dose-dependent effect; Activity [31]: inactive
